Assays:
Liver [1] = experiment: Half life in human liver microsomes at 1.5 uM in presence of NADPH by liquid chromatography/tandem mass spectrometric analysis; type: ADME, microsome
Liver [2] = experiment: Half life in mouse liver microsomes at 1.5 uM in presence of NADPH by liquid chromatography/tandem mass spectrometric analysis; type: ADME, microsome
[3] = system: Trypanosoma brucei brucei; experiment: Antitrypanosomal activity against Trypanosoma brucei brucei BF427 assessed as growth inhibition measured after 48 hrs by Alamar blue assay; type: functional; conditions: BF427, 48 h
How it was run: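 Bloodstream-form parasites in HMI-9 medium are exposed to serial compound dilutions in triplicate. Viability is read with Alamar Blue at 48 h. EC50 and EC90 come from nonlinear regression. Pentamidine isethionate is the control.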

[4] = Selectivity index, ratio of EC50 for human CRL8155 cells to EC50 for Trypanosoma brucei brucei BF427; type: toxicity; conditions: read-out: Ratio EC50
[5] = Cytotoxicity against human CRL8155 cells assessed as growth inhibition after 48 hrs by Alamar blue assay; type: cell-based; conditions: for EC50: Homo sapiens, CRL8155, 48 h; for EC90: human, crl8155, 48 h
How it was run: (§1)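 CRL-8155 lymphoblasts or HepG2 hepatocellular carcinoma cells are exposed 48 h to serial compound dilutions in quadruplicate. Growth is read with Alamar Blue, and 50% and 90% inhibitory concentrations come from nonlinear regression. Quinacrine is the control.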

HepG2 = experiment: Cytotoxicity against human HepG2 cells assessed as growth inhibition after 48 hrs by Alamar blue assay; type: cell-based; conditions: for EC50: Homo sapiens, HepG2, 48 h; for EC90: human, hepg2, 48 h; how it was run: as §1
[6] = Selectivity index, ratio of EC50 for human HepG2 cells to EC50 for Trypanosoma brucei brucei BF427; type: toxicity; conditions: read-out: Ratio EC50
[7] = Drug level in mouse plasma at 5 mg/kg, ip administered as single dose measured at 1 hr post dose by liquid chromatography/tandem mass spectrometric analysis; type: ADME, organism-based
How it was run: (§2)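 Single ip dose of 5 mg/kg in 5% DMSO/7% Tween 80/3% EtOH in 0.9% saline, three mice per compound (six for one compound). At 1 h, plasma is separated by centrifugation and brain homogenized in acetonitrile. Both are quantified by LC-MS/MS, with brain corrected for 3% v/w blood. Brain/plasma ratio is reported as mean ± SEM.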

[8] = Drug level in mouse brain at 5 mg/kg, ip administered as single dose measured at 1 hr post dose by liquid chromatography/tandem mass spectrometric analysis; type: ADME, organism-based; conditions: read-out: Drug uptake; how it was run: as §2

| Compound | EC50 [3] | EC90 [3] | further results |
| --- | --- | --- | --- |
| COc1ccc2c(c1)[C@]13CCCC[C@@H]1[C@H](C2)N(C)CC3 [DEXTROMETHORPHAN] |  |  | t1/2 (Liver [1]): 39.15 min; t1/2 (Liver [2]): 7.79 min |
| O=C(Nc1ccc2nc(-c3ccc(F)c(F)c3)sc2c1)N1CCC(F)C1 (centres undefined) | > 20 µM | > 20 µM |  |
| O=C(Nc1ccc2sc(-c3ccc(F)cc3)nc2c1)N1CCCCC1 | 0.427 µM | 0.737 µM | selectivity ratio [4]: > 117; EC50 [5]: > 50 µM; EC90 [5]: > 50 µM; EC50 (HepG2): > 50 µM; EC90 (HepG2): > 50 µM; selectivity ratio [6]: > 117 |
| O=C(Nc1ccc2sc(-c3ccccc3F)nc2c1)N1CCCC1 | 0.983 µM | 1.24 µM | selectivity ratio [4]: > 51; EC50 [5]: > 50 µM; EC90 [5]: > 50 µM; EC50 (HepG2): > 50 µM; EC90 (HepG2): > 50 µM; selectivity ratio [6]: > 51 |
| O=C(Nc1ccc2[nH]c(-c3ccccc3)nc2c1)c1ccccc1 | > 10 µM | > 10 µM |  |
| O=C(NCCc1nc(-c2ccccc2)cs1)N1CCCCCC1 | 0.11 µM | 0.236 µM |  |
| NC1CCN(C(=O)Nc2ccc3sc(-c4ccc(F)c(F)c4)nc3c2)C1 (centres undefined) | 2.32 µM | 2.72 µM |  |
| O=C(Nc1ccc2sc(-c3cccc(F)c3)nc2c1)N1CCCCC1 | 0.174 µM | 0.602 µM | t1/2 (Liver [1]): 8.9 min; selectivity ratio [4]: > 287; EC50 [5]: > 50 µM; EC90 [5]: > 50 µM; t1/2 (Liver [2]): 11 min; EC50 (HepG2): > 50 µM; EC90 (HepG2): > 50 µM; selectivity ratio [6]: > 287 |
| O=C(NCCc1nc(-c2cccc(F)c2)cs1)N1CCCc2ccccc21 | 5.95 µM | 14 µM |  |
| CN(C)C1CCN(C(=O)Nc2ccc3sc(-c4ccc(F)c(F)c4)nc3c2)C1 (centres undefined) | 1.7 µM | 1.95 µM | concentration at 1 h [7]: 780 nM; concentration at 1 h [8]: 3000 nM |
| O=C1CCN(C(=O)NCCc2nc(-c3cccc(F)c3)cs2)CC1 | 0.667 µM | 0.813 µM | selectivity ratio [4]: > 75; EC50 [5]: > 50 µM; EC90 [5]: > 50 µM; EC50 (HepG2): > 50 µM; EC90 (HepG2): > 50 µM; selectivity ratio [6]: > 75 |
| O=C(Nc1ccc2sc(-c3ccc(F)cc3)nc2c1)N1CCCC1 | 0.375 µM | 0.895 µM | selectivity ratio [4]: > 133; EC50 [5]: > 50 µM; EC90 [5]: > 50 µM; EC50 (HepG2): > 50 µM; EC90 (HepG2): > 50 µM; selectivity ratio [6]: > 133 |
| O=C(Nc1ccc2sc(-c3ccc(F)c(F)c3)nc2c1)N1CCC(F)(F)CC1 | 2.98 µM | 4.17 µM |  |
| O=C(Nc1nc2cc(-c3ccc(F)c(F)c3)ccc2s1)N1CCC(F)C1 (centres undefined) | 2.64 µM | 5.28 µM |  |
| N=C(N)c1ccc(OCCCCCOc2ccc(C(=N)N)cc2)cc1 | 0.00105 µM | 0.00354 µM | selectivity ratio [4]: > 43200; EC50 [5]: 45.4 µM; EC90 [5]: > 100 µM; EC50 (HepG2): > 100 µM; EC90 (HepG2): > 100 µM; selectivity ratio [6]: > 93000 |
| O=C(Nc1ccc2sc(-c3ccccc3)nc2c1)c1nccs1 | 5.86 µM | > 10 µM |  |
| O=C(Nc1ccc2oc(-c3ccccc3)nc2c1)N1CCCC1 | 5.25 µM | > 10 µM | concentration at 1 h [7]: 270 nM; concentration at 1 h [8]: 397 nM |
| O=C(Nc1ccc2sc(-c3ccccc3)nc2c1)c1ccsc1 | 1.57 µM | 2.49 µM |  |
| O=C(Nc1ccc2scnc2c1)N1CCCC1 | > 20 µM | > 20 µM |  |
| CC(C)(Cc1nc(-c2ccccc2)cs1)NC(=O)c1ccccc1 | > 10 µM | > 10 µM |  |
| CC(C)(Cc1csc(-c2ccccc2)n1)NC(=O)c1ccccc1 | > 10 µM | > 10 µM |  |
| O=C(Nc1ccc2sc(-c3ccc(F)cc3)nc2c1)c1ccccc1 | 1.92 µM | 3 µM |  |
| O=C(Nc1ccc2sc(-c3ccccc3)nc2c1)N1CCSC1 | 1.24 µM | 2.38 µM |  |

| Compound | EC50 [3] | EC90 [3] | further results |
| --- | --- | --- | --- |
| CCN(CC)CCCC(C)Nc1c2ccc(Cl)cc2nc2ccc(OC)cc12 (centres undefined) [QUINACRINE] |  |  | EC50 [5]: 4.23 µM; EC90 [5]: 9.94 µM; EC50 (HepG2): 10.4 µM; EC90 (HepG2): 18.2 µM |
| N#CC1CCN(C(=O)Nc2ccc3sc(-c4ccc(F)c(F)c4)nc3c2)C1 (centres undefined) | 2.85 µM | 4.67 µM |  |
| CC(C)(CNC(=O)c1ccccc1)c1nc(-c2ccccc2)cs1 | > 10 µM | > 10 µM |  |
| O=C(Nc1ccc2sc(-c3ccc(F)cc3F)nc2c1)N1CCCC1 | 0.929 µM | 1.48 µM |  |
| COC1CCN(C(=O)Nc2ccc3sc(-c4ccc(F)c(F)c4)nc3c2)C1 (centres undefined) | 3.05 µM | 4.59 µM |  |
| CC(C)(Cc1csc(-c2ccccc2)n1)NC(=O)N1CCCCCC1 | > 10 µM | > 10 µM |  |
| O=C(NCCc1nc(-c2cccc(F)c2)cs1)N1CCc2ccccc2C1 | 9.76 µM | 13.8 µM |  |
| O=C(Nc1ccc2sc(-c3ccccc3)nc2c1)c1cscn1 | > 10 µM | > 10 µM |  |
| O=C(Nc1nc2ccc(-c3ccc(F)c(F)c3)cc2s1)N1CCC(F)C1 (centres undefined) | 2.23 µM | > 20 µM |  |
| CC(C)(Cc1nc(-c2cccc(F)c2)cs1)NC(=O)c1ccccc1 | > 10 µM | > 10 µM |  |
| O=C(Nc1ccc2sc(-c3ccccc3)nc2c1)N1CC=CCC1 | 1.12 µM | 1.35 µM |  |
| CN1CCN(C(=O)Nc2ccc3sc(-c4cccc(F)c4)nc3c2)CC1 | 3.15 µM | 7.55 µM |  |
| O=C(Nc1ccc2sc(-c3cccc(F)c3)nc2c1)c1ccccc1 | 1.78 µM | 3.62 µM |  |
| O=C(Nc1ccc2sc(-c3ccc(F)c(F)c3)nc2c1)N1CCC(O)C1 (centres undefined) | 7.68 µM | 13.6 µM |  |
| O=C(Nc1ccc2sc(-c3cccc(F)c3)nc2c1)N1CCN(C(=O)Nc2ccc3sc(-c4cccc(F)c4)nc3c2)CC1 | > 20 µM | > 20 µM |  |
| Cc1nc2cc(NC(=O)N3CCCC3)ccc2s1 | > 20 µM | > 20 µM |  |
| C[C@@H]1CCC[C@H](C)N1C(=O)NCCc1nc(-c2cccc(F)c2)cs1 | 0.399 µM | 0.564 µM | selectivity ratio [4]: > 125; EC50 [5]: > 50 µM; EC90 [5]: > 50 µM; EC50 (HepG2): > 50 µM; EC90 (HepG2): > 50 µM; selectivity ratio [6]: > 125 |
| O=C(Nc1ccc2sc(-c3ccccc3F)nc2c1)N1CCCCC1 | 0.935 µM | 1.14 µM | selectivity ratio [4]: > 53; EC50 [5]: > 50 µM; EC90 [5]: > 50 µM; EC50 (HepG2): > 50 µM; EC90 (HepG2): > 50 µM; selectivity ratio [6]: > 53 |
| O=C(Nc1ccc2sc(-c3ccccc3)nc2c1)c1cccs1 | 0.882 µM | 2.13 µM | selectivity ratio [4]: > 57; EC50 [5]: > 50 µM; EC90 [5]: > 50 µM; EC50 (HepG2): > 50 µM; EC90 (HepG2): > 50 µM; selectivity ratio [6]: > 57 |
| CC(C)(Cc1csc(-c2ccccc2)n1)NC(=O)N1CCCC1 | > 10 µM | > 10 µM |  |
| C[C@]12CC[C@H]3[C@@H](CCC4=CC(=O)CC[C@@]43C)[C@@H]1CC[C@@H]2O [TESTOSTERONE] |  |  | t1/2 (Liver [1]): 22.7 min; t1/2 (Liver [2]): 5.26 min |
| O=C(Nc1ccc2oc(-c3ccccc3)nc2c1)c1ccccc1 | > 10 µM | > 10 µM | t1/2 (Liver [1]): 60 min; t1/2 (Liver [2]): 17 min |
